zfTRPN1 agonist: zebrafish TRPN1 (NompC) channel agonism; HEK293 zebrafish TRPN1-YFP, Fluo-8 calcium fluorescence; 100% = response to 87 µM carbachol; activation, % at 3 µM; 220,000 tested, 0.18% active; AID 1424;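 active means activation above its plate's cutoff, the mean activation of test wells on that plate plus 3 SD, cut at about 19% in these data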;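 further: 0% = DMSO alone and 100% = 87 µM carbachol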
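Material: zebrafish TRPN1-YFP in HEK293 cells. Doses: one dose of 3 µM, 0.3% DMSO. Incubation: dye 1 h 37 °C plus 30 min RT. Measured by: intracellular calcium fluorescence with Fluo-8.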
TRPML3 agonist: human mucolipin-3 channel agonism; HEK293 TRPML3-YFP, Fluo-8 calcium fluorescence; 100% = the carbachol control signal; activation, % at 3 µM; Q8TDD5; 220,000 tested, 0.29% active; AID 1448;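 active means activation above its plate's cutoff, the mean activation of the plate's test wells plus 3 SD, cut at about 12% in these data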;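 further: 0% = DMSO only wells and 100% = carbachol wells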
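Material: HEK293 cells stably carrying human TRPML3-YFP; compound dosing: single dose, 3 µM final nominal compound, 0.3% DMSO final; incubation: 1-h 37 °C dye load, 5-s basal, 120-s post-compound reads; technique: Fluo-8 intracellular calcium fluorescence, excitation 470-495 nm, emission 515-575 nm; read-out basis: percent activation from peak-to-basal fluorescence ratio, scaled between DMSO and carbachol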
IDE act: IDE (human) activation, cell-based; AID 493087; HEK cells, FAbeta-B cleavage, fluorescence polarization; 0% vehicle, 100% cell-free pure enzyme wells; 340,000 tested, 0.073% active; P14735; activation, % at 5.96 µM;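 active means activation above the mean of all tested compounds plus 3 SD, set per screening campaign, cut at about 17% in these data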
Target sequence (P14735 whole entry, looked up): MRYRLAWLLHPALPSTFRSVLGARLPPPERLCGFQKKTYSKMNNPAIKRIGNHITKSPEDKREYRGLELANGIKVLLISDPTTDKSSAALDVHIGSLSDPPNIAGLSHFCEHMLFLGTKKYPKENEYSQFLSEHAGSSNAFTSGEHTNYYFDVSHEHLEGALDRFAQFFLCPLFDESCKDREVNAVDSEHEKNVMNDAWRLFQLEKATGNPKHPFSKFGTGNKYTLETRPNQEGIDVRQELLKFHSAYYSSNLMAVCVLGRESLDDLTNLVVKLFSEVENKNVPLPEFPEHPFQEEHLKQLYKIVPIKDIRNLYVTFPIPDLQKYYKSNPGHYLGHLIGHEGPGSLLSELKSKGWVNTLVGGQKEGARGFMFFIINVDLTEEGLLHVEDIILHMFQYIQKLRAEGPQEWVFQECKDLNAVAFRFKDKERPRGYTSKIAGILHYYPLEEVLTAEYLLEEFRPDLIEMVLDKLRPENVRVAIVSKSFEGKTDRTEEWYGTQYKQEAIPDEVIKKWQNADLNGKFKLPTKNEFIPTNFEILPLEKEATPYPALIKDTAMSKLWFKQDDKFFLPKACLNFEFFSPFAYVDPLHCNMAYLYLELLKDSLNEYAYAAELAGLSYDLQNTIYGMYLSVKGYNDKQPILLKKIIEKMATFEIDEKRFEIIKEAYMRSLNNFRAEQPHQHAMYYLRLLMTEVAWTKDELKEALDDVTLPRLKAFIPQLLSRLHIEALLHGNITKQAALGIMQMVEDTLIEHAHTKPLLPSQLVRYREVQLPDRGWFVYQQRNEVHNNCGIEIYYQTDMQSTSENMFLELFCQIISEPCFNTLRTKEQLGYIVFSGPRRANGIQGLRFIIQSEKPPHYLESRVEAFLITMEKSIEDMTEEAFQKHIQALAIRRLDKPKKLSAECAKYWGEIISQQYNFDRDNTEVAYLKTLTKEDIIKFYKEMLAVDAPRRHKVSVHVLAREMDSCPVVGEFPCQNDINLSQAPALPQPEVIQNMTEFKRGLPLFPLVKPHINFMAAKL
IDE cell inh: inhibitors of human insulin-degrading enzyme in cells | HEK cells, FAbetaB cleavage, fluorescence polarization | inhibition, % at 5.59 µM | P14735 | 320,000 tested, 0.41% active;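 active means percent inhibition above the average of all tested compounds plus 3 SD, set per screening campaign, cut at about 16% in these data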;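 further: IDE supplied by intact live HEK cells; FP after avidin binding of uncleaved biotin substrate so inhibition keeps polarization high; 0% = DMSO wells and 100% = 60 µM reference IDE inhibitor Ii1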
IDE cell inh cf: cellular human IDE inhibition, confirmation. HEK cells, FAbetaB cleavage, fluorescence polarization. 1,200 tested, 51% active. inhibition, % at 5.59 µM. shares compounds with IDE cell inh;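 active means mean inhibition across triplicate wells above the cutoff set by the earlier primary insulin-degrading enzyme screen, cut at about 16% in these data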;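 further: 0% = DMSO wells and 100% = 60 µM reference IDE inhibitor Ii1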
HEK293 tox: HEK cell cytotoxicity, counter-screen for IDE inhibitors; 1,200 tested, 28% active; inhibition, % at 5.59 µM; AID 449730; HEK293 cytotoxicity, ATP luminescence; shares compounds with IDE cell inh; in the data active means inhibition above about 22%;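 further: 0% = vehicle wells and 100% = reference cytotoxic drug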
* = called active by the depositor; / = no result shown. Sampled rows, rich in hits. Any-hit rate of the full collection: about 0.63%.

SMILES	zfTRPN1 agonist	TRPML3 agonist	IDE act	IDE cell inh	IDE cell inh cf	HEK293 tox
O=c1c2ccccc2nc2n1C(CSCc1ccc(Cl)cc1Cl)CS2 (configuration not stated)	0	0	-19	5	/	/
COc1ccccc1N1CCN(C(=O)C2CCCN(S(=O)(=O)c3ccc(C)cc3)C2)CC1 (configuration not stated)	/	/	3	-6	/	/
COc1ccccc1N1CCN(C(=O)c2cc(N3C(=O)C4C5CCC(C5)C4C3=O)ccc2Cl)CC1 (configuration not stated)	2	1	-16	31*	21*	11
CC(=O)N1CC(C)Oc2ccc(S(=O)(=O)Nc3ccc(Cl)cn3)cc21 (configuration not stated)	/	/	2	4	/	/
COc1cc(OC)c(OC)cc1/C=C1\Oc2cc(OCC(=O)N3Cc4ccccc4C[C@H]3C(=O)O)ccc2C1=O	/	/	-94	62*	106*	0
Cc1cnc(=O)[nH]c1SCc1ccccc1F	/	/	2	8	/	/
COc1ccc(-c2nnc(Nc3nc4c(OC)cccc4s3)o2)cc1	0	0	-15	24*	19*	8
O=C(COC(=O)Cc1n[nH]c(=O)c2ccccc12)Nc1cccc(C(F)(F)F)c1	-1	-2	1	10	/	/
N#Cc1c(NC(=S)NC(=O)c2ccccc2)sc2c1CCC2	0	2	-17	7	/	/
CCCCOCCCNc1ncnc2c1[nH]c1ccccc12	5	4	-21	25*	4	73*
c1coc(CNc2ncnc3nc[nH]c23)c1	0	1	6	1	/	/
COc1ccc(NC(=O)CN(C)S(=O)(=O)c2ccc(C)cc2)c([N+](=O)[O-])c1	1	0	2	0	/	/
Oc1sc(C=Nc2ccccc2)c2ccccc12	6	3	-31	26*	30*	9
C=CCOC(=O)C1=C(C)OC(N)=C(C#N)C1c1ccoc1 (configuration not stated)	2	1	-18	45*	40*	5
Nc1ccccc1-c1nnc(SCC(=O)Nc2ccccc2OC(F)F)[nH]c1=O	/	/	-2	-1	/	/
CC1CCCC(NC(=O)CN2CCN(S(=O)(=O)c3ccc(Br)s3)CC2)C1C (configuration not stated)	/	/	2	/	/	/
C=CCOC(=O)C1=C(C)OC(N)=C(C#N)C1c1ccc2c(c1)OCO2 (configuration not stated)	0	-1	-4	-3	/	/
OC1CCC(NC(=S)Nc2ccc(SC(F)F)cc2)CC1 (configuration not stated)	0	0	2	7	/	/
COc1ccc(-n2sc3ccc(F)cc3c2=O)cc1	/	/	-23	58*	35*	81*
COc1ccccc1NC(=O)N1CCN(c2ccnc3cc(Cl)ccc23)CC1	0	0	-28	23*	15	12
O=C1NC(=O)C2(CCCCCCC2)N1	/	/	-2	/	/	/
O=C1c2cccc3c(N4CCCCC4)ccc(c23)C(=O)N1c1ccccc1O	36*	18*	-115	89*	152*	18
CSc1ccc(C2C(C#N)=C(N)Oc3c2ccc(=O)c2c(C)oc(C)c32)cc1 (configuration not stated)	0	0	-31	30*	109*	25*
C=CCOc1ccc(C=Nc2ccc(C)c(Cl)c2)c(O)c1	0	1	5	4	/	/
CC(Oc1ccc(Cl)cc1)c1ccnn1S(=O)(=O)c1ccc(Cl)cc1 (configuration not stated)	-1	0	2	1	/	/
SMILES	zfTRPN1 agonist	TRPML3 agonist	IDE act	IDE cell inh	IDE cell inh cf	HEK293 tox
Cc1ccccc1NC(=O)CSc1nnc2ccc(-c3ccncc3)nn12	/	/	0	-2	/	/
Cc1cc(C)cc(NC(=O)CSc2nnc(-c3cc(C)[nH]n3)n2N)c1	/	/	-2	2	/	/
CCN1CCc2c(sc(NC(=S)NC(=O)c3ccccc3)c2C#N)C1	1	0	-7	26*	4	16
Cc1cc(=O)n2nc(N3CCCC(C(=O)NC4CCCCC4C)C3)sc2n1 (configuration not stated)	/	/	0	5	/	/
COc1cc(/C=C/C(=O)CC(=O)/C=C/c2ccc(O)c(OC)c2)ccc1O	11	8	-63	31*	81*	9
CN(CC(=O)Nc1ccc2c(c1)CCC2)CC(=O)Nc1ccccc1Br	-2	0	-5	19*	4	8
COc1ccc(CCNC(=O)COc2ccc3c(C)cc(=O)oc3c2)cc1OC	/	/	1	-2	/	/

High-throughput results from PubChem.
